Tests used:
[1] = tested on: Cynomolgus monkey; experiment: AUC (0 to 24 hrs) in cynomolgus monkey at 10 mg/kg, po; type: ADME, organism-based, Macaca fascicularis; parameters: time < 24 hr, dose 10 mg/kg, route oral; details: in vivo, 24 h
Outline: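 Single oral dose of 10 mg/kg. Cmax and AUC0-24 taken from the oral arm. Rat: male Sprague-Dawley, dosed in 0.5% methylcellulose suspension, mean ± SD (n = 3). Guinea pig: 20% NMP + 0.5% MC suspension, mean ± SD (n = 3). Dog and cynomolgus monkey: 2.5 μL/mL Tween 80 + 0.5 (w/v) MC suspension.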

[2] = Plasma concentration in Dunkin-Hartley guinea pig MIA-induced osteoarthritic pain model at 100 mg/kg, po measured 2 hrs post dose; type: ADME, organism-based, Cavia porcellus
Outline: (§1)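 Intra-articular MIA into the right shoulder joint on day 0; oral dosing at 100, 250 or 500 mg/kg on day 3, incapacitance (forelimb weight bearing) measured. Plasma concentration sampled 2 h post dose. Means of 6–8 animals per group, single experiment.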

[3] = tested on: Canis familiaris; experiment: Toxicity in Beagle dog assessed as emesis at 10 mg/kg, po; type: organism-based, Canis lupus familiaris; details: in vivo
[4] = Ratio of plasma concentration in Dunkin-Hartley guinea pig LPS-induced hyperalgesia pain model to IC50 for mPGES1 in human whole blood; type: ADME; details: in vivo
[5] = tested on: Cynomolgus monkey; experiment: Oral bioavailability in cynomolgus monkey at 10 mg/kg; type: ADME, organism-based, Macaca fascicularis; details: in vivo
Outline: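 Plasma PK after 1 mg/kg i.v. and 10 mg/kg p.o.; %F from both routes. Rat: male Sprague-Dawley, oral 0.5% methylcellulose suspension, i.v. 20% NMP/20% ethanol/60% PEG 200, n = 3. Dog oral: Tween 80 2.5 μL/mL + 0.5% MC suspension. Monkey oral: same Tween/MC suspension; i.v. 10% NMP/10% ethanol/10% PEG/70% PEG200-water premix.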

[6] = Ratio of plasma concentration in Dunkin-Hartley guinea pig MIA-induced osteoarthritic pain model to IC50 for mPGES1 in guinea pig whole blood; type: ADME; details: in vivo
[7] = tested on: Cavia porcellus; experiment: Analgesic activity in Dunkin-Hartley guinea pig MIA-induced osteoarthritic pain model assessed as reversal of incapacitance at 250 mg/kg, po administered on day 3 measured 6 to 7 hrs post dose relative to control; type: functional
Outline: (§2)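 Day 0: monoiodoacetate injected into the right shoulder joint of guinea pigs; saline-injected animals as comparison. Day 3: compound given orally at 100, 250 or 500 mg/kg, and weight-bearing incapacitance on the injected forelimb measured. Plasma sampled at the PD time point, n = 6–8 per group, single experiment.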

[8] = tested on: Cavia porcellus; experiment: Analgesic activity in Dunkin-Hartley guinea pig hyperalgesia pain model assessed as inhibition of LPS-induced hyperalgesia at 100 mg/kg, po administered 2 hrs prior to LPS challenge measured after 4.5 hrs relative to control; type: functional
Outline: (§3)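 Guinea pigs received compound orally, once daily, at 10, 30 or 100 mg/kg, 2 h before LPS was injected into the plantar surface of the right paw. Saline-injected animals served as the comparison for thermal hyperalgesia. Plasma and brain drug levels taken 7 h after dosing, mean of n = 6–9 per group, from a single experiment.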

[9] = Drug uptake in brain of Dunkin-Hartley guinea pig LPS-induced hyperalgesia pain model at 100 mg/kg, po administered 2 hrs prior to LPS challenge measured 7 hrs post dose; type: ADME, organism-based, Cavia porcellus; details: read-out: Drug uptake; outline: as §3
[10] = tested on: Cavia porcellus; experiment: Analgesic activity in Dunkin-Hartley guinea pig hyperalgesia pain model assessed as inhibition of LPS-induced hyperalgesia administered orally 2 hrs prior to LPS challenge measured after 4.5 hrs; type: functional; details: po; outline: as §3
[11] = Ratio of drug uptake in brain to plasma of Dunkin-Hartley guinea pig LPS-induced hyperalgesia pain model at 30 mg/kg, po administered 2 hrs prior to LPS challenge measured 7 hrs post dose; type: ADME, organism-based, Cavia porcellus; details: read-out: BPR
Outline: (§4)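 Guinea pigs dosed orally at 10, 30 or 100 mg/kg 2 h before intraplantar LPS in the right hind paw; thermal hyperalgesia scored. Plasma (ng/mL) and brain (ng/g) levels taken 7 h post dose; brain/plasma ratio computed. Means of 6–9 animals per group, single experiment.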

[12] = Ratio of drug uptake in brain to plasma of Dunkin-Hartley guinea pig LPS-induced hyperalgesia pain model at 10 mg/kg, po administered 2 hrs prior to LPS challenge measured 7 hrs post dose; type: ADME, organism-based, Cavia porcellus; details: brain and plasma, read-out: BPR; outline: as §4
[13] = Plasma concentration in Dunkin-Hartley guinea pig MIA-induced osteoarthritic pain model at 500 mg/kg, po measured 2 hrs post dose; type: ADME, organism-based, Cavia porcellus; outline: as §1
[14] = Plasma concentration in Dunkin-Hartley guinea pig LPS-induced hyperalgesia pain model at 100 mg/kg, po administered 2 hrs prior to LPS challenge measured 7 hrs post dose; type: ADME, organism-based, Cavia porcellus; outline: as §4
[15] = tested on: Cavia porcellus; experiment: Analgesic activity in Dunkin-Hartley guinea pig MIA-induced osteoarthritic pain model assessed as reversal of incapacitance administered orally on day 3 measured 6 to 7 hrs post dose; type: functional; outline: as §2

AUC [1]: 9669 ng·h/mL
concentration at 2 h [2]: 678 ng/mL
Ratio [4]: 5
F [5]: 44%
Ratio [6]: 7
concentration at 7 h [9]: 1150 nM
Kp at 7 h [11]: 0.6
Kp at 7 h [12]: 1.02
concentration at 2 h [13]: 3540 nM
concentration at 7 h [14]: 1080 nM
SMILES: CC1(C)Cc2c(c(C(=O)Nc3ccc(F)c(C(F)(F)F)c3)cc3nc(Nc4c(F)cccc4Cl)[nH]c23)O1
Activity [3]: Non-Toxic
Activity [7]: 73%
inhibition in vivo at 100 mg/kg [8]: 66%
ED50 [10]: 39.6 mg/kg
Activity [15]: Dose-dependent effect
ED50 ([15]; po): 106 mg/kg

Source: ChEMBL document CHEMBL4219124, “Alleviating CYP and hERG liabilities by structure optimization of dihydrofuran-fused tricyclic benzo[d]imidazole series - Potent, selective and orally efficacious microsomal prostaglandin E synthase-1 (mPGES-1) inhibitors: Part-2” (Bioorg Med Chem Lett, 2018)
